# Measurements from ChEMBL document CHEMBL1240415, “Design, synthesis and antimicrobial activities of some new quinoline derivatives carrying 1,2,3-triazole moiety” (2010).
# What was measured:
# Type in all cases: functional
# Staphylococcus aureus = experiment: Antibacterial activity against Staphylococcus aureus ATTC 25923 after 3 to 4 days by serial plate dilution method; details: for MIC: Staphylococcus aureus, ATTC 25923
# Summary of the method: (§1)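 Serial dilutions in Mueller-Hinton broth in tubes, pH adjusted to 5.0 with phosphate buffer. Inoculated with a standardized bacterial suspension and incubated 16–18 h at 37 °C. MIC is the lowest concentration with no visible growth, tested over 6.25–100 µg/mL. Zones come from an agar well diffusion assay: compounds in DMSO are added to wells in seeded agar, DMSO control, triplicate plates, 37 °C for 3–4 days, inhibition zone diameter in mm.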
# Escherichia coli = experiment: Antibacterial activity against Escherichia coli ATTC 25922 after 3 to 4 days by serial plate dilution method; details: for MIC: Escherichia coli, ATTC 25922; summary of the method: as §1
# Pseudomonas aeruginosa = experiment: Antibacterial activity against Pseudomonas aeruginosa ATCC 27853 after 3 to 4 days by serial plate dilution method; details: for MIC: Pseudomonas aeruginosa, ATCC 27853; summary of the method: as §1
# Klebsiella pneumoniae = experiment: Antibacterial activity against recultured Klebsiella pneumoniae after 3 to 4 days by serial plate dilution method; details: for MIC: Klebsiella pneumoniae; summary of the method: as §1
# Streptococcus pyogenes = experiment: Antibacterial activity against Streptococcus pyogenes after 3 to 4 days by serial plate dilution method; details: for MIC: Streptococcus pyogenes; summary of the method: as §1
# Aspergillus flavus = experiment: Antifungal activity against Aspergillus flavus NCIM 524 after 3 to 4 days by serial plate dilution method; details: for MIC: Aspergillus flavus, NCIM 524
# Summary of the method: (§2)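 Sabouraud agar made from peptone, glucose and agar in water, pH 5.7. Fungal spores suspended in normal saline and used to lawn the plates, which were dried 1 h at 37 °C. Wells punched and compounds added in DMSO, with a DMSO solvent control. Triplicate plates held at 37 °C for 3–4 days. Read-out is inhibition zone diameter.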
# Aspergillus fumigatus = experiment: Antifungal activity against Aspergillus fumigatus NCIM 902 after 3 to 4 days by serial plate dilution method; details: for MIC: Aspergillus fumigatus, NCIM 902; summary of the method: as §2
# Talaromyces marneffei = experiment: Antifungal activity against recultured Penicillium marneffei after 3 to 4 days by serial plate dilution method; details: for MIC: Talaromyces marneffei; summary of the method: as §2
# [1] = tested on: Trichophyton mentagrophytes; experiment: Antifungal activity against recultured Trichophyton mentagrophytes after 3 to 4 days by serial plate dilution method; details: for MIC: Trichophyton mentagrophytes; summary of the method: as §2
# Candida albicans = experiment: Antifungal activity against Candida albicans after 3 to 4 days by serial plate dilution method; details: for MIC: Candida albicans; summary of the method: as §2
SMILES,MIC (Staphylococcus aureus),MIC (Escherichia coli),MIC (Pseudomonas aeruginosa),MIC (Klebsiella pneumoniae),MIC (Streptococcus pyogenes),MIC (Aspergillus flavus),MIC (Aspergillus fumigatus),MIC (Talaromyces marneffei),MIC [1],MIC (Candida albicans),diameter of the inhibition zone (DIZ) (Staphylococcus aureus),diameter of the inhibition zone (DIZ) (Escherichia coli),diameter of the inhibition zone (DIZ) (Pseudomonas aeruginosa),diameter of the inhibition zone (DIZ) (Klebsiella pneumoniae),diameter of the inhibition zone (DIZ) (Streptococcus pyogenes),diameter of the inhibition zone (DIZ) (Aspergillus flavus),diameter of the inhibition zone (DIZ) (Aspergillus fumigatus),diameter of the inhibition zone (DIZ) (Talaromyces marneffei),diameter of the inhibition zone (DIZ) [1],diameter of the inhibition zone (DIZ) (Candida albicans)
COc1ccc2nc(C)cc(-n3cc(CN4CCC(N5CCOCC5)CC4)nn3)c2c1,12.5 µg/mL,12.5 µg/mL,12.5 µg/mL,12.5 µg/mL,12.5 µg/mL,12.5 µg/mL,50 µg/mL,50 µg/mL,50 µg/mL,50 µg/mL,10 mm,11 mm,10 mm,11 mm,12 mm,11 mm,<10 mm,<10 mm,<10 mm,<10 mm
COc1ccc(N2CCN(Cc3cn(-c4cc(C)nc5ccc(OC)cc45)nn3)CC2)cc1,6.25 µg/mL,6.25 µg/mL,6.25 µg/mL,6.25 µg/mL,6.25 µg/mL,6.25 µg/mL,6.25 µg/mL,6.25 µg/mL,6.25 µg/mL,6.25 µg/mL,16 mm,20 mm,14 mm,16 mm,14 mm,14 mm,16 mm,18 mm,16 mm,14 mm
COc1ccc2nc(C)cc(-n3cc(CN(C)C4CCCCC4)nn3)c2c1,50 µg/mL,50 µg/mL,50 µg/mL,50 µg/mL,50 µg/mL,50 µg/mL,50 µg/mL,50 µg/mL,50 µg/mL,50 µg/mL,<10 mm,<10 mm,<10 mm,<10 mm,<10 mm,<10 mm,<10 mm,<10 mm,<10 mm,<10 mm
COc1ccc2nc(C)cc(-n3cc(CN(C)C)nn3)c2c1,6.25 µg/mL,6.25 µg/mL,6.25 µg/mL,6.25 µg/mL,6.25 µg/mL,6.25 µg/mL,6.25 µg/mL,6.25 µg/mL,6.25 µg/mL,6.25 µg/mL,16 mm,14 mm,14 mm,16 mm,14 mm,12 mm,16 mm,18 mm,10 mm,10 mm
COc1ccc2nc(C)cc(-n3cc(CN4CCCC4)nn3)c2c1,12.5 µg/mL,12.5 µg/mL,12.5 µg/mL,12.5 µg/mL,12.5 µg/mL,12.5 µg/mL,12.5 µg/mL,12.5 µg/mL,12.5 µg/mL,12.5 µg/mL,10 mm,10 mm,12 mm,11 mm,11 mm,11 mm,10 mm,10 mm,12 mm,10 mm
COc1ccc2nc(C)cc(-n3cc(CN4CCC(c5ccccc5)CC4)nn3)c2c1,12.5 µg/mL,12.5 µg/mL,12.5 µg/mL,12.5 µg/mL,12.5 µg/mL,50 µg/mL,50 µg/mL,50 µg/mL,50 µg/mL,50 µg/mL,10 mm,10 mm,12 mm,11 mm,11 mm,<10 mm,<10 mm,<10 mm,<10 mm,<10 mm
COc1ccc2nc(C)cc(-n3cc(CN4CCN(C)CC4)nn3)c2c1,6.25 µg/mL,6.25 µg/mL,6.25 µg/mL,6.25 µg/mL,6.25 µg/mL,6.25 µg/mL,6.25 µg/mL,6.25 µg/mL,6.25 µg/mL,6.25 µg/mL,16 mm,20 mm,14 mm,14 mm,16 mm,16 mm,18 mm,16 mm,14 mm,14 mm
O=C(O)c1cn(C2CC2)c2cc(N3CCNCC3)c(F)cc2c1=O [CIPROFLOXACIN],,,,6.25 µg/mL,6.25 µg/mL,,,,,,22 mm,30 mm,16 mm,23 mm,25 mm,,,,,

# Further compounds by falling MIC (Aspergillus flavus), results first:
MIC (Staphylococcus aureus),MIC (Escherichia coli),MIC (Pseudomonas aeruginosa),MIC (Klebsiella pneumoniae),MIC (Streptococcus pyogenes),MIC (Aspergillus flavus),MIC (Aspergillus fumigatus),MIC (Talaromyces marneffei),MIC [1],MIC (Candida albicans),SMILES,diameter of the inhibition zone (DIZ) (Staphylococcus aureus),diameter of the inhibition zone (DIZ) (Escherichia coli),diameter of the inhibition zone (DIZ) (Pseudomonas aeruginosa),diameter of the inhibition zone (DIZ) (Klebsiella pneumoniae),diameter of the inhibition zone (DIZ) (Streptococcus pyogenes),diameter of the inhibition zone (DIZ) (Aspergillus flavus),diameter of the inhibition zone (DIZ) (Aspergillus fumigatus),diameter of the inhibition zone (DIZ) (Talaromyces marneffei),diameter of the inhibition zone (DIZ) [1],diameter of the inhibition zone (DIZ) (Candida albicans)
12.5 µg/mL,6.25 µg/mL,6.25 µg/mL,6.25 µg/mL,12.5 µg/mL,12.5 µg/mL,6.25 µg/mL,6.25 µg/mL,6.25 µg/mL,6.25 µg/mL,COc1ccc2nc(C)cc(-n3cc(CN4CCN(c5ccc(F)cc5)CC4)nn3)c2c1,11 mm,12 mm,10 mm,12 mm,<10 mm,10 mm,14 mm,12 mm,10 mm,12 mm
6.25 µg/mL,6.25 µg/mL,6.25 µg/mL,6.25 µg/mL,6.25 µg/mL,6.25 µg/mL,6.25 µg/mL,6.25 µg/mL,6.25 µg/mL,6.25 µg/mL,COc1ccc2nc(C)cc(-n3cc(CN4CCN(C(C)C)CC4)nn3)c2c1,18 mm,20 mm,14 mm,16 mm,16 mm,16 mm,18 mm,14 mm,16 mm,14 mm
6.25 µg/mL,6.25 µg/mL,6.25 µg/mL,6.25 µg/mL,6.25 µg/mL,6.25 µg/mL,6.25 µg/mL,6.25 µg/mL,6.25 µg/mL,6.25 µg/mL,COc1ccc2nc(C)cc(-n3cc(CNCCCN(C)C)nn3)c2c1,14 mm,10 mm,12 mm,12 mm,14 mm,14 mm,16 mm,14 mm,12 mm,14 mm
6.25 µg/mL,6.25 µg/mL,6.25 µg/mL,6.25 µg/mL,6.25 µg/mL,6.25 µg/mL,6.25 µg/mL,6.25 µg/mL,6.25 µg/mL,6.25 µg/mL,COc1ccc2nc(C)cc(-n3cc(CNC4CC4)nn3)c2c1,16 mm,16 mm,12 mm,18 mm,12 mm,14 mm,18 mm,18 mm,15 mm,13 mm
,,,,,3.12 µg/mL,6.25 µg/mL,6.25 µg/mL,3.12 µg/mL,6.25 µg/mL,Cc1cc(C2CCCCC2)n(O)c(=O)c1.NCCO [CICLOPIROX OLAMINE],,,,,,25 mm,25 mm,20 mm,27 mm,20 mm
